Results pooled from the literature.
Compare with care: the assays were run in different laboratories.
Target: Vascular endothelial growth factor receptor 1 (FLT1, Homo sapiens, UniProt P17948)

CN(CCCC(F)(F)F)c1nccc(-c2cnn3ncccc23)n1  remaining binding (binding; 1 µM): 100%
O=C(c1ccc(Nc2ncc(Cl)c(-c3ccc(Cl)s3)n2)cc1)N1CCC(N2CCCC2)CC1  remaining binding (binding; competition with immobilised ligand; 1 µM): 1.2%
c1cnn2ncc(-c3ccnc(N4CCC45COC5)n3)c2c1  remaining binding (binding; 1 µM): 87%
CCC(=O)N[C@H]1CC[C@@H](C(=O)N(C)c2ccc(-c3nc4ccccc4o3)cc2)C1  remaining binding (cell-free assay; competition with immobilised ligand; 1 µM): 98%
COc1ncc2cc3ccccc3nc2c1C#N  remaining binding (cell-free assay; competition with immobilised ligand; 5 µM): 95%
N[C@@H]1CCN(c2nccc(-c3cnn4ncccc34)n2)C1  remaining binding (binding; 1 µM): 100%
O=C(Nc1cccnn1)N1CCC(=Cc2cccc(Oc3ccc(C(F)(F)F)cn3)c2)CC1  remaining binding (cell-free assay; competition with immobilised ligand; 1 µM): 100%
CNC(=O)[C@@H]1CC[C@@H](n2c(-c3ccc4cnccc4c3)nc3ccc(C(=O)NCc4cccc(C(N)=O)c4)cc32)C1  remaining binding (binding; competition with immobilised ligand; 1 µM): 100%
CCN1CCN(Cc2ccc(C(=O)Nc3ccc(C)c(Oc4ccc5c(c4)CC(=O)N5)c3)cc2C(F)(F)F)CC1  remaining binding (binding; competition with immobilised ligand; 1 µM): 63%
C[C@@H]1CCN(c2nccc(-c3cnn4ncccc34)n2)C1  remaining binding (binding; 1 µM): 100%
Cc1nc(N2CC[C@@H](O)C2)ncc1-c1cc(C(F)(F)F)cc2[nH]ncc12  remaining binding (cell-free assay; competition with immobilised ligand; 1 µM): 100%
O=C(Nc1c[nH]nc1C(=O)NC1CCNCC1)c1cc(F)cc(F)c1  remaining binding (binding; competition with immobilised ligand; 1 µM): 63%
COc1ccc2c(c1)O[C@@H](c1ccc(OC)c(OC)c1)C[C@H]2NC(=O)C1(c2ccc3c(c2)OC(F)(F)O3)CC1  remaining binding (cell-free assay; competition with immobilised ligand; 1 µM): 100%
F[C@@H]1CCN(c2nccc(-c3cnn4ncccc34)n2)C1  remaining binding (binding; 1 µM): 100%
CCN(CC)CCCCNc1ncc2cc(-c3cc(OC)cc(OC)c3)c(NC(=O)NC(C)(C)C)nc2n1  remaining binding (cell-free assay; competition with immobilised ligand; 1 µM): 8%
CC1=C(C#N)[C@@H](c2ccc3[nH]nc(C)c3c2)C(C#N)=C(c2ccc(Cl)cc2)N1  remaining binding (cell-free assay; competition with immobilised ligand; 1 µM): 100%
COc1cnc(Nc2cccc(S(N)(=O)=O)c2)nc1N1CCN(c2ccccc2)C(=O)C1  remaining binding (binding; competition with immobilised ligand; 1 µM): 98%
CN(C)c1nccc(-c2cnn3ncccc23)n1  remaining binding (binding; 1 µM): 100%
O=C(NCCCN1CCOCC1)c1ccc(Nc2ncc(Cl)c(-c3ccc(Cl)s3)n2)cc1  remaining binding (binding; competition with immobilised ligand; 1 µM): 5.7%
CN(c1nccc(-c2cnn3ncccc23)n1)C1CC1  remaining binding (binding; 1 µM): 100%
O=c1nc(-c2ccccn2)sc2ccccc12  remaining binding (cell-free assay; competition with immobilised ligand; 1 µM): 100%
O=C(c1ccc(Nc2ncc(Cl)c(-c3cc4ccccc4s3)n2)cc1)N1CCC(N2CCCC2)CC1  remaining binding (binding; competition with immobilised ligand; 1 µM): 6.2%
